In ChEMBL document CHEMBL1153004, “Bis-14-membered ring diketal diamines: synthesis and evaluation of their anti-HIV and anti-tumoral activities” (Eur J Med Chem, 2009):
pIC50: −log10 of the molar value.

Legend:
[1] = tested on: KB; assay: Cytotoxicity against human KB cells after 3 hrs by MTS assay; assay type: functional, cell-based
Outline: (§1)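 Medium was DMEM-Glutamax for KB and HepG2 and RPMI 1640 for the other lines, each with 10% FCS, at 37 °C, 5% CO2. Cells were seeded at 500–800 per well and left to adhere for 24 h. Compounds in DMSO were added at 10^-5 M final, with 3 h exposure. Readout was MTS absorbance versus control wells after blank subtraction; triplicate.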

[2] = tested on: Human immunodeficiency virus 1; assay: Antiviral activity against HIV1 LAI in human CEM-SS cells assessed as inhibition of viral replication; assay type: functional, organism-based; details: Human immunodeficiency virus 1, LAI
Outline: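 CEM-SS cells in RPMI 1640 with 10% FCS at 37 °C, 5% CO2, infected with HIV-1 LAI at 20 TCID50. After 30 min adsorption, cells were washed and resuspended at 10^5 cells/mL with serial compound dilutions. After 5 days, reverse transcriptase activity of released virus particles was measured. IC50 came from a median-effect plot; mean of 2 experiments.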

[3] = Cytotoxicity against human MT4 cells by MTT assay; assay type: cell-based
Outline: (§2)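 Uninfected cells were incubated in parallel with a range of compound concentrations. Viability was read by MTT reduction to formazan, OD 540 nm. CC50 was calculated with the same median-effect program used for IC50. Mean of 2 separate experiments.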

[4] = tested on: KB; assay: Antiproliferative activity against human KB cells at 10 uM after 3 hrs by MTS assay; assay type: functional; outline: as §1
[5] = tested on: HepG2; assay: Antiproliferative activity against human HepG2 cells at 10 uM after 3 hrs by MTS assay; assay type: functional; details: HepG2, 3 h; outline: as §1
[6] = tested on: HCT-116; assay: Antiproliferative activity against human HCT116 cells at 10 uM after 3 hrs by MTS assay; assay type: functional; details: HCT-116, 3 h; outline: as §1
[7] = tested on: Human immunodeficiency virus 1; assay: Antiviral activity against HIV1 3B in human MT4 cells assessed as inhibition of viral replication; assay type: functional, organism-based; details: Human immunodeficiency virus 1, 3B
Outline: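 MT-4 cells in RPMI 1640 with 10% FCS at 37 °C, 5% CO2, infected with HIV-1 IIIB at 5 TCID50. After 30 min adsorption, cells were washed and resuspended at 10^5 cells/mL with serial compound dilutions. Inhibition of virus-induced cytopathogenicity was read after 5 days. IC50 came from a median-effect plot; mean of 2 experiments.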

[8] = tested on: HL-60; assay: Antiproliferative activity against human HL60 cells at 10 uM after 3 hrs by MTS assay; assay type: functional; details: HL-60, 3 h; outline: as §1
[9] = tested on: MCF7; assay: Cytotoxicity against human MCF7 cells after 3 hrs by MTS assay; assay type: functional, cell-based; details: MCF7, 3 h; outline: as §1
[10] = tested on: MCF7; assay: Antiproliferative activity against human multidrug-resistant MCF7 cells at 10 uM after 3 hrs by MTS assay; assay type: functional; details: MCF7, 3 h; outline: as §1
[11] = tested on: MCF7; assay: Antiproliferative activity against human MCF7 cells at 10 uM after 3 hrs by MTS assay; assay type: functional; details: MCF7, 3 h; outline: as §1
[12] = Cytotoxicity against human CEM-SS cells by MTT assay; assay type: cell-based; outline: as §2
[13] = tested on: HCT-116; assay: Cytotoxicity against human HCT116 cells after 3 hrs by MTS assay; assay type: functional, cell-based; details: HCT-116, 3 h; outline: as §1
[14] = tested on: A549; assay: Antiproliferative activity against human A549 cells at 10 uM after 3 hrs by MTS assay; assay type: functional; details: A549, 3 h; outline: as §1
[15] = tested on: PC-3; assay: Antiproliferative activity against human PC3 cells at 10 uM after 3 hrs by MTS assay; assay type: functional; details: PC-3, 3 h; outline: as §1
[16] = tested on: HL-60; assay: Cytotoxicity against human HL60 cells after 3 hrs by MTS assay; assay type: functional, cell-based; details: HL-60, 3 h; outline: as §1
[17] = tested on: SK-OV-3; assay: Antiproliferative activity against human SKOV3 cells at 10 uM after 3 hrs by MTS assay; assay type: functional; details: SK-OV-3, 3 h; outline: as §1
[18] = tested on: PC-3; assay: Cytotoxicity against human PC3 cells after 3 hrs by MTS assay; assay type: functional, cell-based; details: PC-3, 3 h; outline: as §1
[19] = tested on: SF-268; assay: Antiproliferative activity against human SF268 cells at 10 uM after 3 hrs by MTS assay; assay type: functional; details: SF-268, 3 h; outline: as §1

SMILES	pIC50 [1]	pIC50 [2]	CC50 [3] [µM]	inhibition at 10 µM [4] [%]	inhibition at 10 µM [5] [%]	inhibition at 10 µM [6] [%]	pIC50 [7]	inhibition at 10 µM [8] [%]	pIC50 [9]	inhibition at 10 µM [10] [%]	inhibition at 10 µM [11] [%]	CC50 [12] [µM]	pIC50 [13]	inhibition at 10 µM [14] [%]	inhibition at 10 µM [15] [%]	pIC50 [16]	inhibition at 10 µM [17] [%]	pIC50 [18]	inhibition at 10 µM [19] [%]
CO[C@H]1CC(=O)N[C@H](c2ccccc2)CO[C@H](OC)CCN(Cc2ccc(CN3CC[C@@H](OC)OC[C@@H](c4ccccc4)NC(=O)C[C@H](OC)OC[C@H]3c3ccccc3)cc2)[C@H](c2ccccc2)CO1	5.00	5.06	7.8	47	27	47	< 5.11	54	5.00	14	45	> 10	5.00	33	51	5.00	38	5.00	27
c1cc(CN2CCCNCCNCCCNCC2)ccc1CN1CCCNCCNCCCNCC1 [PLERIXAFOR]	–	6.49	6.5	–	–	–	6.39	–	–	–	–	> 5	–	–	–	–	–	–	–
CO[C@H]1CCN(Cc2ccc(CN3CCO[C@H](OC)CC(=O)NCCO[C@@H](OC)CC3)cc2)CCO[C@H](OC)CC(=O)NCCO1 (relative stereo)	–	< 4.00	> 100	0	4	7	< 4.00	10	–	2	13	> 100	–	0	0	–	0	–	0
CO[C@@H]1CCN(Cc2ccc(CN3CC[C@@H](OC)OC[C@@H](c4ccccc4)NC(=O)C[C@@H](OC)OC[C@H]3c3ccccc3)cc2)[C@H](c2ccccc2)CO[C@H](OC)CC(=O)N[C@H](c2ccccc2)CO1	–	< 5.00	> 10	12	0	21	< 5.00	31	–	8	25	> 10	–	17	15	–	18	–	14
